Assay outcomes deposited in PubChem by Sanford-Burnham Center for Chemical Genomics.
FLuc act counter – affects firefly luciferase, flagging false hits in luciferase stimulation screens. P08659. ATPlite luciferase biochemical, luminescence, 10 min; 0 = ATP-free wells, 1 = DMSO control. activation factor at 10 µM. 200,000 tested, under 10 active. AID 1027;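 active means luciferase activation factor, scaled between plate controls, of at least 2 with compound at 10 µM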
Target sequence (P08659 whole entry, looked up): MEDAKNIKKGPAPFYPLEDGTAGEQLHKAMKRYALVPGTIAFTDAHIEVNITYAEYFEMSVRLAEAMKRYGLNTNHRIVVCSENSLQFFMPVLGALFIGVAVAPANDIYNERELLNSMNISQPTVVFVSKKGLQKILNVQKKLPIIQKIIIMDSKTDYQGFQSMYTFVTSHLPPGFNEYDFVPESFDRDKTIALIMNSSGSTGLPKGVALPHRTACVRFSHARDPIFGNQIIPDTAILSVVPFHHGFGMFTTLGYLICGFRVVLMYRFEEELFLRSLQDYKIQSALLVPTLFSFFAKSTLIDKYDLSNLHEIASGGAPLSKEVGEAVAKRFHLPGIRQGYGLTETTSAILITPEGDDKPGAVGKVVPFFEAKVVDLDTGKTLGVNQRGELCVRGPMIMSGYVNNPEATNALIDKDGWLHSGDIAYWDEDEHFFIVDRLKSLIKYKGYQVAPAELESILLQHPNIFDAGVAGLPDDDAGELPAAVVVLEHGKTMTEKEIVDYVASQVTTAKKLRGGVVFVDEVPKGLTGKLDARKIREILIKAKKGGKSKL
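assay system = Luciferase/luciferin detection reagent, cell-free biochemical luciferase assay | also added = ATP substrate | times = 10 min post-reagent at room temperature | measured by = luminescence from luciferase reaction | measure = luciferase activation, seen as luminescence increase over controls | benchmarks = low control with PBS replacing ATP, high control enzyme plus ATP without compound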
Diaph inh CS – diaphorase inhibition or chemical oxidation counter-screen | diaphorase resazurin-to-resorufin fluorescence, NADH, 16 min; bacterial (C. kluyveri) enzyme, not human | inhibition, % at 20 µM | 190,000 compounds, 0.69% hits | AID 1217;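 active means primary screen inhibition at 20 µM above a set limit, cut at about 50% in these data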;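 further: plate controls were DMSO with full reaction for no effect and wells lacking NADH for full effect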
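Detection: fluorescence of resorufin formed from resazurin, Ex 544/Em 590 nm; test system: Clostridium kluyveri diaphorase enzyme; amount: 0.14 U/mL diaphorase, enzyme working solution; times: 16-min room-temperature incubation before reading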
G6PDH counter – L. mesenteroides G6PDH inhibition counter-screen | Purified L. mesenteroides G6PDH, diaphorase/resazurin coupled fluorescence, 45 min | inhibition, % at 5 µM | 200,000 compounds, 0.12% hits | AID 1020; in the data active means inhibition above about 50%
Diaphorase act – counter-screen for diaphorase-based assays: diaphorase activators and chemical reducers; activation factor at 20 µM; Diaphorase/resazurin coupled assay, resorufin fluorescence, 16 min; hits give high values; 1 = vehicle wells, 0 = NADH-free wells; 190,000 compounds, 0.005% hits;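 active means diaphorase activity raised at least twofold by the compound at 20 µM; inactive means activation factor below 2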
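Material: purified diaphorase enzyme from Clostridium kluyveri / Medium: HEPES pH 7.4 buffer with MgCl2 and Tween 20 / Schedule: enzyme reaction of 16 min at room temperature / Measured by: resorufin fluorescence, excitation 544 nm, emission 590 nm / Evaluation: rise in resorufin formation, marking diaphorase activation or chemical reduction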
FLuc inhib CS – Photinus pyralis luciferase inhibition counter-screen | P08659 | ATPLite firefly luciferase biochemical luminescence, 10 min | inhibition, % at 10 µM | 200,000 compounds, 1.5% hits;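 active means inhibition above about 50% when tested at 10 µM, limit read from the data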
* = called active by the depositor. In the library only some 2.3% were active in any assay of this set; here they are far more common.

SMILES	FLuc act counter	Diaph inh CS	G6PDH counter	Diaphorase act	FLuc inhib CS
CN(C)/C=C/C(=O)c1cnc(-c2ccc(Cl)cc2)s1	0.5	6	-4	0.9	53*
CCOC(=O)C1=C(Cc2ccc(F)cc2)C(=O)c2ccccc2C1=O	1.1	25	62*	0.7	-7
Cc1cc(C(=O)N/N=C/c2cccc([N+](=O)[O-])c2O)n[nH]1	0.5	50*	35	0.5	46
Cc1nn(-c2ccccc2)c(C)c1/C=N\NS(=O)(=O)c1ccc(Cl)cc1	1.1	16	-8	0.8	-6
CCOC(=O)c1cnc(Nc2nc3ccccc3o2)nc1C	0.1	-7	5	1.1	91*
C=C1c2ccccc2NC(=S)N1Cc1ccc2c(c1)OCO2	1	20	7	0.8	-3
Cc1cc(N/N=C/c2ccccc2)nc(NCc2ccccc2)n1	0.2	12	7	0.9	76*
OCCC1CN(CCCn2cccn2)CCN1C1CCCCC1 (configuration not stated)	1.1	0	6	1	-9
O=C(N/N=C/c1ccco1)c1ccccn1	0.7	4	5	1	26
c1ccc(CN=C2NN=C(c3cc4ccccc4o3)CS2)cc1	1	21	6	0.8	-2
COc1cccc(/C=N/Nc2nc3ccccc3n3cnnc23)c1O	0.6	66*	-21	0.3	37
O=C(COc1ccccc1C(=O)Nc1ccccc1)NCCc1ccccc1	0.4	8	0	0.9	57*
C=CCc1cccc2cc(C(=O)Nc3ccc(F)cc3)c(=O)oc12	1.1	2	1	1	-7
CC1C(=O)NN=C1C(=O)N/N=C\C(Br)=C\c1ccccc1 (configuration not stated)	0	-17	1	1.2	95*
Cc1ccc2nc(-c3ccc(NC(=O)CCN4C(=O)c5ccccc5C4=O)cc3)sc2c1	0.3	-8	-18	1.1	68*
COc1ccc(NC(=O)/C(Cl)=C(/Cl)S(=O)Cc2ccccc2Cl)cn1 (configuration not stated)	1	16	-4	0.8	-2
O=C(O)c1cc(-c2ccc(/C=C3/SC(=S)N(Cc4ccccc4)C3=O)o2)ccc1Cl	1	52*	17	0.5	4
COc1cc(CN2CCN(S(=O)(=O)c3ccc(NC(C)=O)cc3)CC2)cc(OC)c1O	1.1	43	52*	0.6	-12
Cc1nn(C(=O)c2ccc3c(c2)OCO3)c(N)c1-c1ccccc1	0.2	16	-8	0.8	80*
Cc1ccc2c(c1)C1C=CCC1C(C(=O)O)N2 (configuration not stated)	1	63*	2	0.4	2
Oc1ccc(CN2CCCCC2)c2cccnc12	1.1	58*	50*	0.4	-6
COC(=O)CSc1ccc(-c2nc3ccc(C)cc3[nH]2)cn1	0.4	5	5	1	61*
O=C(Nc1nnc(SCC(=O)N2CCCc3ccccc32)s1)c1ccc2ccccc2c1	0.1	24	-22	0.8	92*
CCN(CC)c1ccc(CNCc2cccs2)cc1	1	2	8	1	-1
O=C(CN(Cc1ccccc1)S(=O)(=O)c1ccc(S(=O)(=O)N2CCOCC2)cc1)Nc1ccccc1	1.1	0	10	1	-12
SMILES	FLuc act counter	Diaph inh CS	G6PDH counter	Diaphorase act	FLuc inhib CS
CN(C)c1ccc(/C=C/c2ccc3c4ccccc4ccc3[n+]2-c2ccccc2)cc1	0.3	68*	-13	0.3	65*
CC1CCc2sc(-c3n[nH]c(=S)o3)cc2C1 (configuration not stated)	0.4	-4	8	1	57*
Cc1nc([N+](=O)[O-])c(Sc2nc3ccccc3n2C)n1Cc1ccccc1	1	21	11	0.8	-4
CCOC(=O)C1CCN(C(=O)c2sc3nc(-c4ccc(F)cc4)cn3c2C)CC1	1	12	2	0.9	-4
CC(=O)NC(=S)c1c(N)n(Cc2ccccc2)c(=O)n(C)c1=O	1	42	-2	0.6	-4
Cc1nc2c3cc(Cl)ccc3n(CCN3CCCCC3)c2s1	1.1	6	7	0.9	-10
O=C(c1cc2c(=O)n3ccccc3nc2s1)N1CCc2ccccc2C1	1	57*	7	0.4	4
COc1cc(OC)c(-c2c3cc(O)c(=O)cc-3oc3cc(O)c(O)cc23)cc1OC	0.8	81*	14	0.2	17
COc1cc(C(=O)c2c(C)c(CCC#N)n3ccccc23)cc(OC)c1OC	1	-1	1	1	-4
COc1ccc(/C=N/N2CCOCC2)cc1COc1ccc(Cl)cc1	1	6	11	0.9	2
O=C(Nc1sc2c(c1C(=O)O)CCCC2)c1cccs1	0.6	29	3	0.7	38
Cc1cccc(C(=O)NC2C(=O)NNC2c2ccc(Cl)cc2)c1 (configuration not stated)	1.1	52*	13	0.5	-5
Cc1cccc(NC(=O)c2cc3ccccc3o2)c1	0.3	3	-1	1	66*
CCn1c(COc2cccc(C)c2)nc2ccccc21	1	15	17	0.9	2
COc1ccc(O)c(/C=C(\C#N)C(=O)Nc2cccnc2)c1	0.4	6	-18	0.9	63*
Cc1cc2cc(C(c3nnnn3Cc3ccccc3)N3CCc4ccccc43)c(=O)[nH]c2cc1C (configuration not stated)	1	42	20	0.6	-2
CCCS(=O)(=O)N1CCCC(C(=O)NCC2CCCO2)C1 (configuration not stated)	1.1	7	-3	0.9	-6
Cc1ccccc1-n1c(-c2ccc(Cl)cc2)cnc1SCC(=O)NC1CCS(=O)(=O)C1 (configuration not stated)	1.1	18	7	0.8	-9
O=C(NCCN1CCOCC1)c1cc(-c2ccc(Cl)cc2)on1	1.1	-16	10	1.2	-5
CCOC(=O)c1c(-c2ccc(C)o2)csc1NC(=O)COC(=O)c1ccc(NC(N)=O)cc1	1	7	6	0.9	-2
CN(CCC1CCCCO1)C(=O)CCc1nnc(C2CCCCC2)o1 (configuration not stated)	1	8	5	0.9	-4
CSc1ccc(C(=O)/C=C/c2ccc(N)cc2)cc1	0.1	7	5	0.9	90*
Cc1cccc(NC(NC(=O)Cc2ccccc2)C(Cl)(Cl)Cl)c1 (configuration not stated)	1.1	10	-3	0.9	-8
O=C(Cn1c(=O)oc2cc(S(=O)(=O)N3CCc4ccccc43)ccc21)N1CCCCC1	1.1	15	8	0.9	-6
Cc1ccccc1NC1=C/C(=N\S(=O)(=O)c2cccs2)c2ccccc2C1=O	1	24	55*	0.8	1
Nc1cc(N)c(OCC(F)(F)F)cc1OCC(F)(F)F	1.1	50*	51*	0.5	-6
Cc1ccc(N2C(=O)c3ccccc3C2O)nc1 (configuration not stated)	0.2	14	9	0.9	80*
CCc1nc(SCc2ccc(Cl)cc2)n[nH]1	1	64*	5	0.4	1
O=C1S/C(=C/c2ccccc2F)C(=O)N1CCN=C1NS(=O)(=O)c2ccccc21	1	0	-16	1	-5
